# Results from ChEMBL document CHEMBL1212762, “In vivo activity of ceftobiprole in murine skin infections due to Staphylococcus aureus and Pseudomonas aeruginosa” (Antimicrob Agents Chemother, 2010).
# What was measured:
# Pseudomonas aeruginosa [1] = assay: Antimicrobial activity against Pseudomonas aeruginosa OC 4354 infected in immunocompromized SKH1 mouse assessed as log change in bacterial colony forming unit at 25 mg/kg/day, sc; assay type: functional; conditions: route subcutaneous
# Outline: (§1)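 Female SKH1 hairless mice made neutropenic with ip cyclophosphamide (150 mg/kg 5 days and 100 mg/kg 1 day before infection). 0.2 ml s.c. Cytodex bead (0.1% vol/vol) inoculum in BHI: OC 4351 left flank, OC 4354 right flank. Drug s.c. at 1, 3, 25, 27 h postinfection. Killed at 48 h; skin homogenised in saline, plated on TSA 18 h 37°C; Δlog CFU/g versus inoculum. 5 mice/dose, run twice.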
# Pseudomonas aeruginosa [2] = assay: Antimicrobial activity against Pseudomonas aeruginosa OC 4354 infected in immunocompromized SKH1 mouse assessed as log change in bacterial colony forming unit at 1.6 mg/kg/day, sc; assay type: functional; conditions: route subcutaneous; outline: as §1
# [3] = Half life in immunocompromized SKH1 mouse plasma at 50 mg/kg, sc; assay type: ADME, organism-based; set-up: dose 50 mg/kg, route subcutaneous
# [4] = Tmax in immunocompromized SKH1 mouse plasma at 12.5 mg/kg, sc; assay type: ADME, organism-based; set-up: dose 12.5 mg/kg, route subcutaneous
# Outline: (§2)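 Female SKH1 hairless mice, immunocompetent or cyclophosphamide-neutropenic, infected s.c. with MRSA OC 8525 or P. aeruginosa OC 4354 on the Cytodex beads (left flank), sterile beads on the right. Single dose 24 h later: s.c. at the nape, or linezolid 50 mg/kg oral. Plasma and skin (DMSO homogenate) sampled over time, HPLC with diode array.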
# Pseudomonas aeruginosa [5] = assay: Antimicrobial activity against Pseudomonas aeruginosa OC 4354 infected in immunocompromized SKH1 mouse assessed as log change in bacterial colony forming unit at 100 mg/kg/day, sc; assay type: functional; conditions: route subcutaneous; outline: as §1
# Pseudomonas aeruginosa [6] = assay: Antimicrobial activity against Pseudomonas aeruginosa OC 4354 assessed as inhibition of growth by broth microdilution method; assay type: functional
# [7] = Half life in immunocompromized SKH1 mouse plasma at 12.5 mg/kg, sc; assay type: ADME, organism-based; set-up: dose 12.5 mg/kg, route subcutaneous; outline: as §2
# Plasma [8] = assay: fAUC (0-infinity) in immunocompromized SKH1 mouse plasma at 12.5 mg/kg, sc; assay type: ADME, organism-based; set-up: dose 12.5 mg/kg, route subcutaneous; conditions: in vivo; outline: as §2
# Pseudomonas aeruginosa [9] = assay: Antimicrobial activity against Pseudomonas aeruginosa OC 4354 infected in immunocompromized SKH1 mouse assessed as lesion volume at 25 mg/kg/day, sc measured after 48 hrs postinfection (reference value: 2195 mm3); assay type: functional; conditions: route subcutaneous
# Pseudomonas aeruginosa [10] = assay: Antimicrobial activity against Pseudomonas aeruginosa OC 4354 infected in immunocompromized SKH1 mouse assessed as lesion volume at 6.2 mg/kg/day, sc measured after 48 hrs postinfection (reference value: 2195 mm3); assay type: functional; conditions: route subcutaneous
# Pseudomonas aeruginosa [11] = assay: Antimicrobial activity against Pseudomonas aeruginosa OC 4351 infected in immunocompromized SKH1 mouse assessed as log change in bacterial colony forming unit at 25 mg/kg/day, sc; assay type: functional; conditions: route subcutaneous; outline: as §1
# [12] = Tmax in immunocompromized SKH1 mouse plasma at 50 mg/kg, sc; assay type: ADME, organism-based; set-up: dose 50 mg/kg, route subcutaneous; outline: as §2
# Plasma [13] = assay: fAUC (0-infinity) in immunocompromized SKH1 mouse plasma at 50 mg/kg, sc; assay type: ADME, organism-based; set-up: dose 50 mg/kg, route subcutaneous; conditions: in vivo; outline: as §2
# Pseudomonas aeruginosa [14] = assay: Antimicrobial activity against Pseudomonas aeruginosa OC 4354 infected in immunocompromized SKH1 mouse assessed as lesion volume at 1.6 mg/kg/day, sc measured after 48 hrs postinfection (reference value: 2195 mm3); assay type: functional; conditions: route subcutaneous
# [15] = fT>MIC in Pseudomonas aeruginosa OC 4351 infected sc dosed SKH1 mouse at 50 mg/kg, sc administered twice at 1 and 3 hrs after infection; assay type: functional; conditions: route subcutaneous
# Pseudomonas aeruginosa [16] = assay: Antimicrobial activity against Pseudomonas aeruginosa OC 4351 infected in immunocompromized SKH1 mouse assessed as lesion volume at 25 mg/kg/day, sc measured after 48 hrs postinfection (reference value: 2234 mm3); assay type: functional; conditions: route subcutaneous
# Pseudomonas aeruginosa [17] = assay: Antimicrobial activity against Pseudomonas aeruginosa OC 4351 infected in immunocompromized SKH1 mouse assessed as log change in bacterial colony forming unit at 1.6 mg/kg/day, sc; assay type: functional; conditions: route subcutaneous; outline: as §1
# Pseudomonas aeruginosa [18] = assay: Antimicrobial activity against Pseudomonas aeruginosa OC 4351 assessed as inhibition of growth by broth microdilution method; assay type: functional
# [19] = fT>MIC in Pseudomonas aeruginosa OC 4354 infected sc dosed SKH1 mouse at 50 mg/kg, sc administered twice at 1 and 3 hrs after infection; assay type: functional; conditions: route subcutaneous
# Pseudomonas aeruginosa [20] = assay: Antimicrobial activity against Pseudomonas aeruginosa OC 4351 infected in immunocompromized SKH1 mouse assessed as lesion volume at 1.6 mg/kg/day, sc measured after 48 hrs postinfection (reference value: 2234 mm3); assay type: functional; conditions: route subcutaneous
# Pseudomonas aeruginosa [21] = assay: Antimicrobial activity against Pseudomonas aeruginosa OC 4351 infected in immunocompromized SKH1 mouse assessed as log change in bacterial colony forming units at 25 mg/kg/day, sc; assay type: functional; conditions: route subcutaneous; outline: as §1
# Pseudomonas aeruginosa [22] = assay: Antimicrobial activity against Pseudomonas aeruginosa OC 4351 infected in immunocompromized SKH1 mouse assessed as lesion volume at 100 mg/kg/day, sc measured after 48 hrs postinfection (reference value: 2234 mm3); assay type: functional; conditions: route subcutaneous
# Pseudomonas aeruginosa [23] = assay: Antimicrobial activity against Pseudomonas aeruginosa OC 4354 infected in immunocompromized SKH1 mouse assessed as lesion volume at 100 mg/kg/day, sc measured after 48 hrs postinfection (reference value: 2195 mm3); assay type: functional; conditions: route subcutaneous
# [24] = fT>MIC in Pseudomonas aeruginosa OC 4351 infected sc dosed SKH1 mouse administered in 24 hrs dosing interval; assay type: functional
# Plasma [25] = assay: fCmax in immunocompromized SKH1 mouse plasma at 12.5 mg/kg, sc; assay type: ADME, organism-based; set-up: dose 12.5 mg/kg, route subcutaneous; conditions: in vivo; outline: as §2
# Plasma [26] = assay: fCmax in immunocompromized SKH1 mouse plasma at 50 mg/kg, sc; assay type: ADME, organism-based; set-up: dose 50 mg/kg, route subcutaneous; conditions: in vivo; outline: as §2
# [27] = fT>MIC in Pseudomonas aeruginosa OC 4354 infected sc dosed SKH1 mouse administered in 24 hrs dosing interval; assay type: functional
# Outline: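 Plasma levels came from female hairless SKH1 mice given single s.c. doses at the nape 24 h after flank s.c. infection with Cytodex beads. S. aureus work used immunocompetent mice. P. aeruginosa work used mice made neutropenic with cyclophosphamide i.p., 150 mg/kg at day −5 and 100 mg/kg at day −1. Drug assayed by HPLC with diode-array detection. Noncompartmental analysis.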
# Pseudomonas aeruginosa [28] = assay: Antimicrobial activity against Pseudomonas aeruginosa OC 4351 infected in immunocompromized SKH1 mouse assessed as log change in bacterial colony forming unit at 100 mg/kg/day, sc; assay type: functional; conditions: route subcutaneous; outline: as §1
# Pseudomonas aeruginosa [29] = assay: Antimicrobial activity against Pseudomonas aeruginosa OC 4351 infected in immunocompromized SKH1 mouse assessed as lesion volume at 6.2 mg/kg/day, sc measured after 48 hrs postinfection (reference value: 2234 mm3); assay type: functional; conditions: route subcutaneous
# Pseudomonas aeruginosa [30] = assay: Antimicrobial activity against Pseudomonas aeruginosa OC 4354 infected in immunocompromized SKH1 mouse assessed as log change in bacterial colony forming unit at 6.2 mg/kg/day, sc; assay type: functional; conditions: route subcutaneous; outline: as §1
# Staphylococcus aureus [31] = assay: Antimicrobial activity against methicillin-resistant Staphylococcus aureus OC 8525 infected immunocompetent SKH1 mouse assessed as lesion volume at 1.6 mg/kg/day, sc measured after 48 hrs postinfection (reference value: 1535 mm3); conditions: route subcutaneous
# Staphylococcus aureus [32] = assay: Antimicrobial activity against methicillin-resistant Staphylococcus aureus OC 8525 infected immunocompetent SKH1 mouse assessed as lesion volume at 100 mg/kg/day, sc measured after 48 hrs postinfection (reference value: 1535 mm3); conditions: route subcutaneous
# [33] = Ratio of fAUC to MIC in Staphylococcus aureus OC 8525 infected sc dosed SKH1 mouse; assay type: functional
# Outline: (§3)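 Free-drug plasma AUC, converted from μg·min/ml to μg·h/ml, divided by the MIC of the infecting S. aureus strain.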
# Plasma [34] = assay: fAUC (0-infinity) in immunocompetent SKH1 mouse plasma at 50 mg/kg, sc; assay type: ADME, organism-based; set-up: dose 50 mg/kg, route subcutaneous; conditions: in vivo; outline: as §2
# [35] = Half life in immunocompetent SKH1 mouse plasma at 50 mg/kg, sc; assay type: ADME, organism-based; set-up: dose 50 mg/kg, route subcutaneous
# Staphylococcus aureus [36] = assay: Antimicrobial activity against methicillin-resistant Staphylococcus aureus OC 8525 infected immunocompetent SKH1 mouse assessed as lesion volume at 6.2 mg/kg/day, sc measured after 48 hrs postinfection (reference value: 1535 mm3); conditions: route subcutaneous
# Plasma [37] = assay: fCmax in immunocompetent SKH1 mouse plasma at 50 mg/kg, sc; assay type: ADME, organism-based; set-up: dose 50 mg/kg, route subcutaneous; conditions: in vivo; outline: as §2
# Staphylococcus aureus [38] = assay: Antimicrobial activity against methicillin-susceptible Staphylococcus aureus Smith OC 4172 infected immunocompetent SKH1 mouse assessed as lesion volume at 100 mg/kg/day, sc measured after 48 hrs postinfection (reference value: 1181 mm3); conditions: route subcutaneous
# [39] = Protein binding in mouse plasma; assay type: ADME, cell-free; conditions: read-out: PPB (converted)
# Staphylococcus aureus [40] = assay: Antimicrobial activity against methicillin-susceptible Staphylococcus aureus Smith OC 4172 infected immunocompetent SKH1 mouse assessed as lesion volume at 1.6 mg/kg/day, sc measured after 48 hrs postinfection (reference value: 1181 mm3); conditions: route subcutaneous
# [41] = Tmax in immunocompetent SKH1 mouse plasma at 50 mg/kg, sc; assay type: ADME, organism-based; set-up: dose 50 mg/kg, route subcutaneous; outline: as §2
# Staphylococcus aureus [42] = assay: Antimicrobial activity against methicillin-susceptible Staphylococcus aureus Smith OC 4172 infected immunocompetent SKH1 mouse assessed as lesion volume at 25 mg/kg/day, sc measured after 48 hrs postinfection (reference value: 1181 mm3); conditions: route subcutaneous
# Staphylococcus aureus [43] = assay: Antimicrobial activity against methicillin-resistant Staphylococcus aureus OC 8525 infected immunocompetent SKH1 mouse assessed as lesion volume at 25 mg/kg/day, sc measured after 48 hrs postinfection (reference value: 1535 mm3); conditions: route subcutaneous
# Staphylococcus aureus [44] = assay: Antimicrobial activity against methicillin-susceptible Staphylococcus aureus Smith OC 4172 infected immunocompetent SKH1 mouse assessed as lesion volume at 6.2 mg/kg/day, sc measured after 48 hrs postinfection (reference value: 1181 mm3); conditions: route subcutaneous
# [45] = Ratio of fAUC to MIC in Staphylococcus aureus OC 4172 infected sc dosed SKH1 mouse; assay type: functional; outline: as §3
smiles,measurement,setting,value
C[C@@H](O)[C@H]1C(=O)N2C(C(=O)O)=C(S[C@@H]3CN[C@H](C(=O)N(C)C)C3)[C@H](C)[C@H]12 [MEROPENEM],deltalog10CFU,Pseudomonas aeruginosa [1],-1.1
same,deltalog10CFU,Pseudomonas aeruginosa [2],0.7
same,half-life,[3],8.6 min
same,Tmax,[4],7.5 min
same,deltalog10CFU,Pseudomonas aeruginosa [5],-1.1
same,MIC,Pseudomonas aeruginosa [6],0.5 µg/mL
same,half-life,[7],13.6 min
same,fAUC,Plasma [8],268 µg·min/mL
same,Activity,Pseudomonas aeruginosa [9],926 mm3
same,Activity,Pseudomonas aeruginosa [10],1030 mm3
same,deltalog10CFU,Pseudomonas aeruginosa [11],0.2
same,Tmax,[12],7.5 min
same,fAUC,Plasma [13],1837 µg·min/mL
same,Activity,Pseudomonas aeruginosa [14],1316 mm3
same,fT>MIC,[15],2 h
same,Activity,Pseudomonas aeruginosa [16],862 mm3
same,deltalog10CFU,Pseudomonas aeruginosa [17],0.2
same,MIC,Pseudomonas aeruginosa [18],0.12 µg/mL
same,fT>MIC,[19],1.9 h
same,Activity,Pseudomonas aeruginosa [20],1190 mm3
same,deltalog10CFU,Pseudomonas aeruginosa [21],-0.9
same,Activity,Pseudomonas aeruginosa [22],602 mm3
same,Activity,Pseudomonas aeruginosa [23],810 mm3
same,fT>MIC,[24],8.5%
same,fCmax,Plasma [25],11 µg/mL
same,fCmax,Plasma [26],72 µg/mL
same,fT>MIC,[27],8%
same,deltalog10CFU,Pseudomonas aeruginosa [28],-1
same,Activity,Pseudomonas aeruginosa [29],992 mm3
same,deltalog10CFU,Pseudomonas aeruginosa [30],0.5
CN[C@H](CC(C)C)C(=O)N[C@H]1C(=O)N[C@@H](CC(N)=O)C(=O)N[C@H]2C(=O)N[C@H]3C(=O)N[C@H](C(=O)N[C@H](C(=O)O)c4cc(O)cc(O)c4-c4cc3ccc4O)[C@H](O)c3ccc(c(Cl)c3)Oc3cc2cc(c3O[C@@H]2O[C@H](CO)[C@@H](O)[C@H](O)[C@H]2O[C@H]2C[C@](C)(N)[C@H](O)[C@H](C)O2)Oc2ccc(cc2Cl)[C@H]1O [VANCOMYCIN],Activity,Staphylococcus aureus [31],1637 mm3
same,Activity,Staphylococcus aureus [32],606 mm3
same,fAUC/MIC,[33],2070
same,fAUC,Plasma [34],2070 µg·min/mL
same,half-life,[35],22 min
same,Activity,Staphylococcus aureus [36],1392 mm3
same,fCmax,Plasma [37],40 µg/mL
same,Activity,Staphylococcus aureus [38],437 mm3
same,fraction unbound,[39],0.75
same,Activity,Staphylococcus aureus [40],1386 mm3
same,Tmax,[41],10 min
same,Activity,Staphylococcus aureus [42],916 mm3
same,Activity,Staphylococcus aureus [43],927 mm3
same,Activity,Staphylococcus aureus [44],1211 mm3
same,fAUC/MIC,[45],2070
